In ChEMBL document CHEMBL4373712, “Bioactivatable Pseudotripeptidization of Cyclic Dipeptides To Increase the Affinity toward Oligopeptide Transporter 1 for Enhanced Oral Absorption: An Application to Cyclo(l-Hyp-l-Ser) (JBP485)” (J Med Chem, 2019):
pIC50: −log10 of the molar value. Activity calls are given as the source filed them. The rule behind the calls is not given here.

Legend:
[1] = AUC (0 to t) in Sprague-Dawley rat assessed as JBP485 level at 12 mg/kg equiv of JBP485 administered orally by UPLC-MS/MS analysis; format: ADME, organism-based; details: in vivo, po
Summary of the method: (§1)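 Male SD rats, 200-250 g, fasted 12 h with water, n=6. Oral dose of 12 mg/kg as JBP485 equivalent; dose-effect arms at 12 and 100 mg/kg. JBP485 given iv at 6 mg/kg as the reference. Jugular blood taken at 0.083-10 h. Plasma JBP485 by UPLC-MS/MS. Absolute F = (AUCpo×Div)/(AUCiv×Dpo)×100%, using AUC0-t.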

[2] = Half life in Sprague-Dawley rat intestinal homogenates at 5 mM by HPLC analysis; format: ADME, tissue-based, Intestine
Summary of the method: (§2)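 Jejunum and liver homogenates from male SD rats in pH 7.4 PBS, adjusted to 200 µg/mL protein, and rat plasma. Each incubated with compound at 5 mM at 37 °C.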

Rattus norvegicus [3] = assay: (§3) Anti-hepatitis activity in ANIT-induced Sprague-Dawley rat model of liver injury assessed as reduction in hepatocellular edema at 3.125 to 25 mg/kg, po administered 30 mins prior to ANIT challenge and subsequent dosing at 8, 22, 32, and 46 hrs post ANIT challenge and measured 48 hrs post ANIT challenge by H and E staining-based assay; format: functional, organism-based
Summary of the method: (§4)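 ANIT 50 mg/kg ip liver-injury model in male SD rats, 6 per group. Oral or ip treatment at 30 min before and 8, 22, 32 and 46 h after ANIT. Liver excised at 48 h, fixed in 4% formalin, stained with H&E, and examined microscopically for hepatocellular edema and necrosis.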

[4] = molecular target: T1, Solute carrier family 15 member 1 (Homo sapiens, UniProt P46059); assay: Substrate activity at PEPT1 in human Caco2 cells assessed as inhibition of Gly-Sar uptake measured after 10 mins by UPLC-MS/MS analysis; format: cell-based
T1 sequence (P46059 whole entry): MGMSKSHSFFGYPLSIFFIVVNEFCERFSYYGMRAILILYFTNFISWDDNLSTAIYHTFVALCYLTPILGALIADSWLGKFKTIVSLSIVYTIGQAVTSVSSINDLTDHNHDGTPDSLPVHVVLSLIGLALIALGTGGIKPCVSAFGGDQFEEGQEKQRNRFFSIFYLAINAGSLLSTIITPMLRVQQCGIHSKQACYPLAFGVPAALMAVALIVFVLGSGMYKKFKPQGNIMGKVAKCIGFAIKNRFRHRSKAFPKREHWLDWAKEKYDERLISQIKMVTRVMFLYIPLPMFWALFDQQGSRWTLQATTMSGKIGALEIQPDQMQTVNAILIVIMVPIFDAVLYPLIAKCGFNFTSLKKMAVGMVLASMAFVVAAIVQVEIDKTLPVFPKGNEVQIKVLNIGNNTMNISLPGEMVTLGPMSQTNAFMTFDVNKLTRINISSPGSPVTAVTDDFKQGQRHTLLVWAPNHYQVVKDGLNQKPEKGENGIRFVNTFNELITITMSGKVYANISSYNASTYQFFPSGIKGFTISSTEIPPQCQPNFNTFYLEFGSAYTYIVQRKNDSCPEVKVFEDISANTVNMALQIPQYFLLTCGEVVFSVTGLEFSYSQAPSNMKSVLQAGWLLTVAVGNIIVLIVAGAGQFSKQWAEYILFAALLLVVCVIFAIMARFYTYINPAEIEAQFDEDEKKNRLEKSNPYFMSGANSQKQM
Summary of the method: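 Caco-2 cells with 0.5 mM Gly-Sar probe substrate and competitor at 0.5–50 mM. IC50 by nonlinear fitting; n=3.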

[5] = Apparent permeability across human Caco2 cells at 0.5 mM measured after 5 to 60 mins by UPLC-MS/MS analysis; format: ADME, cell-based; details: caco-2, 500 µM
Summary of the method: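 Caco-2 cells grown on 0.4 µm transwell inserts; monolayers used only with TEER >300 Ω/cm². Compound at 0.5 mM in apical pH 6.0 HBSS, basolateral pH 7.4 HBSS, 37 °C. Basolateral samples taken at 5, 15, 30, 45 and 60 min. Quantified by UPLC-MS/MS; Papp from steady-state flux, area and initial donor concentration. Three repeats.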

[6] = Half life in pH 1.2 simulated gastric fluid at 5 mM by HPLC analysis; format: ADME
Summary of the method: (§5)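 Compound at 5 mM in 0.1 M HCl, pH 4.5 acetate buffer, pH 5.8/6.8/7.2 phosphate buffers, SGF (pH 1.2) and SIF (pH 6.8), prepared per Chinese Pharmacopoeia. Samples taken at 0-20 h and analyzed by HPLC-UV. k = 2.303×slope of log C versus time; t1/2 = 0.693/k.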

Rattus norvegicus [7] = assay: as §3, with “liver necrosis” for “hepatocellular edema”; format: functional, organism-based; summary of the method: as §4
[8] = Half life in pH 4.5 acetate buffer at 5 mM by HPLC analysis; format: physicochemical; summary of the method: as §5
[9] = molecular target: T1, Solute carrier family 15 member 1; assay: Substrate activity at PEPT1 in human Caco2 cells assessed as protein-mediated drug uptake at 0.5 mM measured after 10 mins in pH 6 HBSS buffer by UPLC-MS/MS analysis; format: ADME, cell-based; details: caco-2, pH 6, 10 min, 500 µM
Summary of the method: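 Caco-2 cells incubated 10 min with 0.5 mM compound in HBSS at pH 6.0 or pH 7.4, washed three times in ice-cold PBS pH 7.4, homogenised. Protein by DC assay; drug by UPLC-MS/MS; n=3.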

[10] = Half life in Sprague-Dawley rat liver homogenates at 5 mM by HPLC analysis; format: ADME, tissue-based; summary of the method: as §2
[11] = Oral bioavailability in Sprague-Dawley rat at 12 mg/kg by UPLC-MS/MS analysis; format: ADME, organism-based; details: in vivo; summary of the method: as §1
Rattus norvegicus [12] = assay: Anti-hepatitis activity in ANIT-induced ip dosed Sprague-Dawley rat model of cholestasis assessed as reduction in serum total bilirubin level administered 30 mins prior to ANIT challenge and subsequent dosing at 8, 22, 32, and 46 hrs post ANIT challenge and measured 48 hrs post ANIT challenge; format: functional, organism-based
Summary of the method: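 Male SD rats, 6 weeks old, fasted 12 h, 6 per group. Cholestasis induced by ANIT 50 mg/kg ip in olive oil. Test agents were given in water; UDCA 100 mg/kg was given orally in CMC-Na. Dosing at 30 min before and 8, 22, 32 and 46 h after ANIT. Serum taken from the abdominal aorta under chloral hydrate anesthesia at 48 h; total bilirubin measured with an assay kit.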

[13] = Terminal half life in Beagle dog at 12 mg/kg, po by UPLC-MS/MS analysis; format: ADME, organism-based, Canis lupus familiaris; details: in vivo, read-out: beta t1/2 (converted)
Summary of the method: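 Male beagle dogs, 2 years old, 8–10 kg, dosed orally at 12 mg/kg (prodrug calculated as JBP485) in aqueous solution. Jugular blood taken 0.167–8 h into heparin, centrifuged, plasma JBP485 by UPLC-MS/MS; n=6.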

[14] = Cmax in Beagle dog at 12 mg/kg, po by UPLC-MS/MS analysis; format: ADME, organism-based, Canis lupus familiaris; set-up: dose 12 mg/kg, route oral; details: in vivo
Summary of the method: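 Male beagle dogs, 2 years old, 8-10 kg, n=6. Single oral dose of 12 mg/kg (prodrug dosed as JBP485 equivalent) given in aqueous solution. Jugular venipuncture blood taken at 0.167-8 h into sodium heparin tubes. Plasma JBP485 measured by UPLC-MS/MS; AUC0-t and Cmax from the concentration-time profiles.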

Row | SMILES | AUCt [1] | half-life at 5000 µM [2] | Activity (Rattus norvegicus [3]) | pIC50 [4] | Papp [5] | half-life at 5000 µM [6] | Activity (Rattus norvegicus [7]) | half-life at 5000 µM [8] | Drug uptake [9] | half-life at 5000 µM [10] | bioavailability [11] | Activity (Rattus norvegicus [12]) | half-life [13] | Cmax [14]
1 | CC(C)[C@H](N)C(=O)OC[C@@H]1NC(=O)[C@@H]2C[C@@H](O)CN2C1=O | 194.47 nM/ml.hr | < 0.16 h | Active | 2.54 | Permeable | > 20 h | Active | > 20 h | Active | 0.86 h | – | – | – | –
2 | O=C1N[C@@H](CO)C(=O)N2C[C@H](O)C[C@@H]12 | – | > 20 h | – | 1.74 | Impermeable | > 20 h | – | > 20 h | Active | > 20 h | 21% | Dose-dependent effect | 5.23 h | 26.65 nM/ml
